Experimental data taken from paper PMC10099425 (ACS Omega, 2023).

How the values were obtained:
[1] = Diffusion and permeability studies; format: in vitro ADME; settings: after 480 min, PBS pH 6.8, 37 °C, NAR 50 mg/mL in donor
[2] = Pharmacokinetic study after oral administration; format: in vivo, Wistar rats; settings: male, Wistar, rat, plasma, 50 mg/kg
Procedure, shortened: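 Male Wistar rats (220–250 g, 10–12 weeks) were fasted overnight with water ad libitum (n = 6/group). They were dosed orally with the compound as a 0.5% w/v Na-CMC suspension or DES formulation. Retro-orbital blood was drawn at 0, 0.5, 2, 4, 6, 8, 12 and 24 h. Plasma was precipitated with acetonitrile (1:3) and assayed by isocratic C18 HPLC-DAD at 283 nm. Parameters came from PK software; mean ± SD.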

[3] = cited from earlier work

amount of NAR diffused [1]: 30.78 ± 3.4 % w/v
AUC(0-t) [2]: 226 ± 4.2 ng·h/mL
Cmax [2]: 31.2 ± 2.3 ng/mL
MRT [2]: 6.46 ± 1.7 h
Tmax [2]: 4.1 ± 0.6 h
half-life [2]: 3.43 ± 1.1 h
Structure (SMILES): C[C@@H]1O[C@@H](O[C@H]2[C@H](Oc3cc(O)c4c(c3)O[C@H](c3ccc(O)cc3)CC4=O)O[C@H](CO)[C@@H](O)[C@@H]2O)[C@H](O)[C@H](O)[C@H]1O [NAR (pure), 4′,5,7-trihydroxyflavanone 7-rhamnoglucoside]
elimination half-life [3]: 3.64 ± 3.0 h
